Test results reported in ChEMBL document CHEMBL4261538, “Synthesis and molecular docking studies of xanthone attached amino acids as potential antimicrobial and anti-inflammatory agents” (Medchemcomm, 2017).
Values after ≈ are worked out from the molar mass of the structure shown.

Experiments:
Erythrocyte = experiment: Anti-inflammatory activity in human RBC assessed as inhibition of hypotonic solution-induced hemolysis after 10 mins by spectrophotometric method; type: functional, cell-based
Summary of the method: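 Human blood (heparinized) washed with 0.9% saline, packed cells made into a 40% v/v stock in isotonic phosphate buffer (154 mM NaCl, 10 mM sodium phosphate, pH 7.4). Stock RBC mixed with hypotonic buffer (50 mM NaCl, 10 mM phosphate, pH 7.4) plus sample at 20–100 µg mL⁻¹.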

Staphylococcus aureus [1] = experiment: Antibacterial activity against Staphylococcus aureus at 100 ug/ml incubated for 24 hrs by agar well diffusion method; type: functional; settings: read-out: DIZ
Summary of the method: (§1)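 Bacteria grown in nutrient broth at 37 °C for 24 h, then subcultured at room temperature. Compounds dissolved in DMSO at 5 mg mL⁻¹ and 5–20 µL added to 6 mm wells, giving 25, 50, 75, 100 µg per well. Gentamicin was the positive control and DMSO the negative control. Plates held at 37 °C for 24 h, then inhibition zone diameter (mm) measured. Values are means of three determinations.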

Aspergillus niger [2] = experiment: Antifungal activity against Aspergillus niger at 100 ug/ml incubated for 48 hrs by agar well diffusion method; type: functional; settings: read-out: DIZ
Summary of the method: (§2)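 Compounds dissolved in DMSO at 5 mg mL⁻¹ and 5–20 µL added to 6 mm wells, giving 25, 50, 75, 100 µg per well. Bavistin was the positive control and DMSO the negative control. Plates incubated at 28 °C for 48 h, then inhibition zone diameter (mm) measured. Values are means of three determinations.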

Candida albicans [3] = experiment: Antifungal activity against Candida albicans at 50 ug/ml incubated for 48 hrs by agar well diffusion method; type: functional; settings: read-out: DIZ; summary of the method: as §2
Bacillus subtilis [4] = experiment: Antibacterial activity against Bacillus subtilis at 100 ug/ml incubated for 24 hrs by agar well diffusion method; type: functional; settings: read-out: DIZ; summary of the method: as §1
Klebsiella pneumoniae [5] = experiment: Antibacterial activity against Klebsiella pneumoniae at 50 ug/ml incubated for 24 hrs by agar well diffusion method; type: functional; settings: read-out: DIZ; summary of the method: as §1
Aspergillus niger [6] = experiment: Antifungal activity against Aspergillus niger at 75 ug/ml incubated for 48 hrs by agar well diffusion method; type: functional; settings: read-out: DIZ; summary of the method: as §2
Candida albicans [7] = experiment: Antifungal activity against Candida albicans at 25 ug/ml incubated for 48 hrs by agar well diffusion method; type: functional; settings: read-out: DIZ; summary of the method: as §2
Staphylococcus aureus [8] = experiment: Antibacterial activity against Staphylococcus aureus incubated for 24 hrs by microdilution method; type: functional
Escherichia coli [9] = experiment: Antibacterial activity against Escherichia coli at 75 ug/ml incubated for 24 hrs by agar well diffusion method; type: functional; settings: read-out: DIZ; summary of the method: as §1
Fusarium oxysporum [10] = experiment: Antifungal activity against Fusarium oxysporum at 25 ug/ml incubated for 48 hrs by agar well diffusion method; type: functional; settings: read-out: DIZ; summary of the method: as §2
Staphylococcus aureus [11] = experiment: Antibacterial activity against Staphylococcus aureus at 25 ug/ml incubated for 24 hrs by agar well diffusion method; type: functional; settings: read-out: DIZ; summary of the method: as §1
Candida albicans [12] = experiment: Antifungal activity against Candida albicans at 100 ug/ml incubated for 48 hrs by agar well diffusion method; type: functional; settings: read-out: DIZ; summary of the method: as §2
Candida albicans [13] = experiment: Antifungal activity against Candida albicans at 75 ug/ml incubated for 48 hrs by agar well diffusion method; type: functional; settings: read-out: DIZ; summary of the method: as §2
Bacillus subtilis [14] = experiment: Antibacterial activity against Bacillus subtilis incubated for 24 hrs by microdilution method; type: functional
Bacillus subtilis [15] = experiment: Antibacterial activity against Bacillus subtilis at 50 ug/ml incubated for 24 hrs by agar well diffusion method; type: functional; settings: read-out: DIZ; summary of the method: as §1
Escherichia coli [16] = experiment: Antibacterial activity against Escherichia coli at 50 ug/ml incubated for 24 hrs by agar well diffusion method; type: functional; settings: read-out: DIZ; summary of the method: as §1
Staphylococcus aureus [17] = experiment: Induction of cell membrane damage in Staphylococcus aureus assessed as cell content leakage at MIC by spectrophotometric method; type: functional, organism-based; settings: TDE = time-dependent effect
Summary of the method: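 Log-phase S. aureus inoculated into 0.1% sterile peptone water, with an untreated control, and held at 37 °C for 0, 30, 60 and 120 min. 1 mL of broth centrifuged and supernatant OD read at 260 nm to measure released DNA. Run in triplicate, repeated three times.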

Aspergillus niger [18] = experiment: Antifungal activity against Aspergillus niger at 25 ug/ml incubated for 48 hrs by agar well diffusion method; type: functional; settings: read-out: DIZ; summary of the method: as §2
Aspergillus niger [19] = experiment: Antifungal activity against Aspergillus niger at 50 ug/ml incubated for 48 hrs by agar well diffusion method; type: functional; settings: read-out: DIZ; summary of the method: as §2
Klebsiella pneumoniae [20] = experiment: Antibacterial activity against Klebsiella pneumoniae at 25 ug/ml incubated for 24 hrs by agar well diffusion method; type: functional; settings: read-out: DIZ; summary of the method: as §1
Klebsiella pneumoniae [21] = experiment: Antibacterial activity against Klebsiella pneumoniae incubated for 24 hrs by microdilution method; type: functional
Candida albicans [22] = experiment: Antifungal activity against Candida albicans incubated for 48 to 72 hrs by microdilution method; type: functional
Summary of the method: (§3)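 Sabouraud agar plates inoculated with fungal suspension at 10⁵ CFU mL⁻¹ plus serially diluted compounds and bavistin reference, both in DMSO. Incubated at 25 °C for 48–72 h. MIC is the lowest concentration completely inhibiting growth. Values are means of three determinations.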

Klebsiella pneumoniae [23] = experiment: Antibacterial activity against Klebsiella pneumoniae at 75 ug/ml incubated for 24 hrs by agar well diffusion method; type: functional; settings: read-out: DIZ; summary of the method: as §1
Staphylococcus aureus [24] = experiment: Antibacterial activity against Staphylococcus aureus at 50 ug/ml incubated for 24 hrs by agar well diffusion method; type: functional; settings: read-out: DIZ; summary of the method: as §1
Fusarium oxysporum [25] = experiment: Antifungal activity against Fusarium oxysporum at 75 ug/ml incubated for 48 hrs by agar well diffusion method; type: functional; settings: read-out: DIZ; summary of the method: as §2
Escherichia coli [26] = experiment: Antibacterial activity against Escherichia coli at 25 ug/ml incubated for 24 hrs by agar well diffusion method; type: functional; settings: read-out: DIZ; summary of the method: as §1
Escherichia coli [27] = experiment: Antibacterial activity against Escherichia coli incubated for 24 hrs by microdilution method; type: functional
Bacillus subtilis [28] = experiment: Antibacterial activity against Bacillus subtilis at 75 ug/ml incubated for 24 hrs by agar well diffusion method; type: functional; settings: read-out: DIZ; summary of the method: as §1
Fusarium oxysporum [29] = experiment: Antifungal activity against Fusarium oxysporum incubated for 48 to 72 hrs by microdilution method; type: functional; summary of the method: as §3
Bacillus subtilis [30] = experiment: Antibacterial activity against Bacillus subtilis at 25 ug/ml incubated for 24 hrs by agar well diffusion method; type: functional; settings: read-out: DIZ; summary of the method: as §1
Staphylococcus aureus [31] = experiment: Antibacterial activity against Staphylococcus aureus at 75 ug/ml incubated for 24 hrs by agar well diffusion method; type: functional; settings: read-out: DIZ; summary of the method: as §1
Aspergillus niger [32] = experiment: Antifungal activity against Aspergillus niger incubated for 48 to 72 hrs by microdilution method; type: functional; summary of the method: as §3
Fusarium oxysporum [33] = experiment: Antifungal activity against Fusarium oxysporum at 50 ug/ml incubated for 48 hrs by agar well diffusion method; type: functional; settings: read-out: DIZ; summary of the method: as §2
Fusarium oxysporum [34] = experiment: Antifungal activity against Fusarium oxysporum at 100 ug/ml incubated for 48 hrs by agar well diffusion method; type: functional; settings: read-out: DIZ; summary of the method: as §2
Klebsiella pneumoniae [35] = experiment: Antibacterial activity against Klebsiella pneumoniae at 100 ug/ml incubated for 24 hrs by agar well diffusion method; type: functional; settings: read-out: DIZ; summary of the method: as §1
Escherichia coli [36] = experiment: Antibacterial activity against Escherichia coli at 100 ug/ml incubated for 24 hrs by agar well diffusion method; type: functional; settings: read-out: DIZ; summary of the method: as §1

MIC (Staphylococcus aureus [8]) [µg/mL]	MIC (Bacillus subtilis [14]) [µg/mL]	Compound	IC50 (Erythrocyte) [µg/mL]	zone of inhibition at 100 µg/mL (Staphylococcus aureus [1]) [mm]	zone of inhibition at 100 µg/mL (Aspergillus niger [2]) [mm]	zone of inhibition at 50 µg/mL (Candida albicans [3]) [mm]	zone of inhibition at 100 µg/mL (Bacillus subtilis [4]) [mm]	zone of inhibition at 50 µg/mL (Klebsiella pneumoniae [5]) [mm]	zone of inhibition at 75 µg/mL (Aspergillus niger [6]) [mm]	zone of inhibition at 25 µg/mL (Candida albicans [7]) [mm]	zone of inhibition at 75 µg/mL (Escherichia coli [9]) [mm]	zone of inhibition at 25 µg/mL (Fusarium oxysporum [10]) [mm]	zone of inhibition at 25 µg/mL (Staphylococcus aureus [11]) [mm]	zone of inhibition at 100 µg/mL (Candida albicans [12]) [mm]	zone of inhibition at 75 µg/mL (Candida albicans [13]) [mm]	zone of inhibition at 50 µg/mL (Bacillus subtilis [15]) [mm]	zone of inhibition at 50 µg/mL (Escherichia coli [16]) [mm]	Activity (Staphylococcus aureus [17])	zone of inhibition at 25 µg/mL (Aspergillus niger [18]) [mm]	zone of inhibition at 50 µg/mL (Aspergillus niger [19]) [mm]	other results
18 (≈ 36.1 µM)	17 (≈ 34.1 µM)	CC(C)(C)OC(=O)N[C@@H](Cc1c[nH]c2ccccc12)C(=O)Oc1ccc2c(=O)c3ccccc3oc2c1	24 (≈ 48.1 µM)	40	44	31	39	29	36	24	37	21	22	42	37	29	30	Tde	24	31	zone of inhibition at 25 µg/mL (Klebsiella pneumoniae [20]): 22 mm; MIC (Klebsiella pneumoniae [21]): 20 µg/mL (≈ 40.1 µM); MIC (Candida albicans [22]): 19 µg/mL (≈ 38.1 µM); zone of inhibition at 75 µg/mL (Klebsiella pneumoniae [23]): 36 mm; zone of inhibition at 50 µg/mL (Staphylococcus aureus [24]): 29 mm; zone of inhibition at 75 µg/mL (Fusarium oxysporum [25]): 35 mm; zone of inhibition at 25 µg/mL (Escherichia coli [26]): 24 mm; MIC (Escherichia coli [27]): 16 µg/mL (≈ 32.1 µM); zone of inhibition at 75 µg/mL (Bacillus subtilis [28]): 33 mm; MIC (Fusarium oxysporum [29]): 21 µg/mL (≈ 42.1 µM); zone of inhibition at 25 µg/mL (Bacillus subtilis [30]): 23 mm; zone of inhibition at 75 µg/mL (Staphylococcus aureus [31]): 35 mm; MIC (Aspergillus niger [32]): 20 µg/mL (≈ 40.1 µM); zone of inhibition at 50 µg/mL (Fusarium oxysporum [33]): 30 mm; zone of inhibition at 100 µg/mL (Fusarium oxysporum [34]): 40 mm; zone of inhibition at 100 µg/mL (Klebsiella pneumoniae [35]): 41 mm; zone of inhibition at 100 µg/mL (Escherichia coli [36]): 41 mm
21 (≈ 44.2 µM)	20 (≈ 42.1 µM)	CC(C)(C)OC(=O)N[C@@H](Cc1ccc(O)cc1)C(=O)Oc1ccc2c(=O)c3ccccc3oc2c1	32 (≈ 67.3 µM)	36	41	29	37	24	37	20	33	22	20	37	34	28	27	Tde	22	30	zone of inhibition at 25 µg/mL (Klebsiella pneumoniae [20]): 18 mm; MIC (Klebsiella pneumoniae [21]): 24 µg/mL (≈ 50.5 µM); MIC (Candida albicans [22]): 24 µg/mL (≈ 50.5 µM); zone of inhibition at 75 µg/mL (Klebsiella pneumoniae [23]): 30 mm; zone of inhibition at 50 µg/mL (Staphylococcus aureus [24]): 26 mm; zone of inhibition at 75 µg/mL (Fusarium oxysporum [25]): 36 mm; zone of inhibition at 25 µg/mL (Escherichia coli [26]): 20 mm; MIC (Escherichia coli [27]): 19 µg/mL (≈ 40 µM); zone of inhibition at 75 µg/mL (Bacillus subtilis [28]): 35 mm; MIC (Fusarium oxysporum [29]): 22 µg/mL (≈ 46.3 µM); zone of inhibition at 25 µg/mL (Bacillus subtilis [30]): 20 mm; zone of inhibition at 75 µg/mL (Staphylococcus aureus [31]): 32 mm; MIC (Aspergillus niger [32]): 22 µg/mL (≈ 46.3 µM); zone of inhibition at 50 µg/mL (Fusarium oxysporum [33]): 29 mm; zone of inhibition at 100 µg/mL (Fusarium oxysporum [34]): 42 mm; zone of inhibition at 100 µg/mL (Klebsiella pneumoniae [35]): 34 mm; zone of inhibition at 100 µg/mL (Escherichia coli [36]): 36 mm
